The list is not random: actives were taken first. Their share in the collection is about 2.3%.
p-CIP stab down = p/CIP protein destabilization | F442A p/CIP-EGFP cells, EGFP fluorescence, 16 h | Q05BA5 | decrease of EGFP signal, % at 10 µM | 290,000 compounds, 0.01% hits | AID 1984;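 active means EGFP signal decrease of at least 30% at 10 µM or well 3 SD below plate mean, unless failing retest; inactive means the rest, including hits failing retest or dose response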
GPR7 antag = antagonists of human GPR7 (neuropeptides B/W receptor 1); P48145; GPR7-expressing cells, fluorescence antagonist assay; inhibition, % at 4.4 µM; 290,000 compounds, 1.1% hits; AID 1861; in the data active means inhibition above about 16%, passing the limit was not always enough;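 further: cells stimulated with the agonist NPW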
CHT allo act = allosterically activates the human high affinity choline transporter. Q9GZV3. CHT-expressing cells, membrane potential dye, choline EC20; stronger effect = higher value; LV-AA mutant CHT in HEK293 cells. B-score at 10 µM. 310,000 compounds, 0.49% hits. AID 488977;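 active means initial fluorescence not abnormally high and integrated response B-score, plate-corrected, over 3 SD above library mean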
T cell modulator = modulates CD8 T cell binding to vesicles | AID 2052 | 330,000 compounds, 0.068% hits | response (vesicle binding), % at 7 µM | 2C CD8+ T cell-vesicle binding, flow cytometry; stronger effect = lower value;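 active means response, share of CD8 T cells binding vesicles, and their 90th percentile fluorescence all below set limits, cut at about 80% in these data, passing the limit was not always enough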;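 further: values below 100% mean blocked vesicle binding to the CD8+ T cells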
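Assay system – 2C mouse CD8+ T cells · Also added – QL9-loaded Drosophila micro-vesicles · Timing – Cell–vesicle co-incubation 1.5 h at 37 °C, staining 20 min on ice · Signal – flow cytometry of vesicle-bound cells · Measure – percent CD8+ FL2 mean versus row control · Controls – Peptide-free naked vesicles (low) and QL9 vesicles with 0.7% DMSO vehicle (high)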
DSG3 Ab inh = blocks pemphigus antibody binding to human desmoglein-3 | DSG3-coupled beads, scFv-anti-DSG3-GFP binding, flow cytometry; stronger effect = lower value | binding (percent of control), % at 10 µM | P32926 | 310,000 compounds, 0.48% hits;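 active means binding more than 3 SD below its plate's average and above zero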
CHT inh = inhibitors of human choline transporter CHT; Q9GZV3; CHT-expressing cells, membrane potential dye, choline response; stronger effect = lower value; B-score at 10 µM; 310,000 compounds, 0.86% hits; AID 488975;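 active means B-score over 3 SD under the library average, and starting fluorescence ratio not unusually high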;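 further: choline stimulus applied at its EC90 after an EC20 pre-addition; B-score computed on integrated fluorescence ratio after choline addition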
GPR7 antag cf = human GPR7 antagonism, confirmation assay. shares compounds with GPR7 antag. GPR7-expressing cells, calcium fluorescence antagonist mode. inhibition, % at 4.4 µM. 2,400 compounds, 52% hits. AID 1952; in the data active means inhibition above about 24%;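 further: stimulated with the GPR7 agonist NPW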
MCHR1 antag = counter-screen for GPR7 antagonists: antagonists of human MCHR1 | shares compounds with GPR7 antag | MCHR1-expressing cells, fluorescence antagonist assay | inhibition, % at 4.4 µM | 2,400 compounds, 62% hits | AID 2148; in the data active means inhibition above about 22%
A number is an active result; n = inactive; x = not tested or not shown.

SMILES	p-CIP stab down	GPR7 antag	CHT allo act	T cell modulator	DSG3 Ab inh	CHT inh	GPR7 antag cf	MCHR1 antag
COC(=O)[C@H]1C[C@@]2(O)CN(S(=O)(=O)c3ccc(C)cc3)C[C@@]2(OC(=O)NCc2ccco2)C[C@H]1C(=O)OC	x	x	x	x	n	x	x	x
CCN(CC)S(=O)(=O)c1cc(OC)c(Cl)cc1Cl	n	n	n	n	n	n	x	x
CSc1nc(N)c(C(=O)N(c2ccccc2)c2ccccc2)s1	x	x	x	x	n	x	x	x
CS/C(=C\[N+](=O)[O-])Nc1ccc(F)cc1	n	23.4	n	n	n	n	n	n
CC(C)(C)n1nc2c(c1NC(=O)c1ccccc1S(=O)(=O)C(F)F)CS(=O)(=O)C2	n	n	n	n	n	n	x	x
CCN(CC)C(=O)C1=C(C)N(CCC2=CCCCC2)C(=O)C(CC(=O)NC2CCCC2)C1 (centres undefined)	x	x	x	x	n	x	x	x
CC(=O)Oc1c(C)cc(Cl)cc1C(=O)Nc1ccc([N+](=O)[O-])cc1Cl	n	25	n	n	n	n	59	62
[O-][N+]1=c2ccc(Nc3ccccc3)cc2=NC12CCCCC2	n	n	n	n	n	n	x	x
CON(C)C(=O)/C=C/c1ccc([B-](F)(F)F)cc1	x	x	x	x	n	x	x	x
CN1/C(=C\C(=S)NC(=O)c2ccccc2Cl)C(C)(C)c2ccccc21	n	38	n	n	n	n	n	43
COc1ccc(C(=O)/C=C/N(C)C)cc1	n	26.9	n	n	n	n	n	n
Cc1ccccc1OCC(=O)OCC(=O)NC1CCCC(C)C1C (centres undefined)	x	x	x	x	n	x	x	x
O[C@H]1C[C@H](c2ccc(Cl)cc2)N(CC2CCCCC2)C[C@@H]1n1cc(C2CC2)nn1	x	x	x	x	n	x	x	x
CCOC(=O)c1sc(NC(=O)CN2C(=O)NC3(CCCCCCC3)C2=O)c(C(=O)OCC)c1C	n	n	n	n	n	n	x	x
O=C(Cc1ccc(Cl)cc1)Nc1ccccc1N1CCN(C(=O)c2ccccc2)CC1	n	28.3	n	n	n	n	36.2	50.9
CC1(c2ccc(OC(F)F)cc2)NC(=O)N(CC(=O)Nc2ccc(OC(F)F)cc2)C1=O (centres undefined)	n	86	n	n	n	n	88	86
COc1ccc(/C=N/Nc2ccc([N+](=O)[O-])cc2)cc1O	n	30	n	n	n	n	37	41
COC(=O)c1cn(CCOc2ccccc2)c2ccccc12	n	n	n	n	n	n	x	x
Cn1c(=O)c2c(ncn2CCOc2ccc(F)cc2)n(C)c1=O	n	n	n	n	x	n	x	x
COc1ccccc1NS(=O)(=O)c1cc(NC(=O)c2ccc3c(c2)OCCO3)ccc1C	n	27	n	n	x	n	n	63
S=C(NCC1CCCO1)N1CCN(c2nc(-c3ccc(Cl)cc3)cs2)CC1 (centres undefined)	n	21	n	n	n	n	58	72
CN(Cc1ccccc1)C(=O)c1cccc(NC(=O)Cc2cccc(NC(=O)C3CCN(C(=O)c4ccccc4)CC3)c2)c1	x	x	x	x	n	x	x	x
CSc1sc(C(=O)NCC2CC2)c(-c2cccs2)c1C#N	n	n	n	n	n	n	x	x
Clc1ccc(Cn2ncc3c(N4CCCC4)ncnc32)cc1	n	25	n	n	n	n	n	n
Cc1noc(C)c1COc1ccc(CC(=O)NCCc2ccccn2)cc1	n	n	n	n	n	n	x	x
Nc1ccn([C@@H]2O[C@H](CNC(=O)[C@@H](N)CSCc3ccccc3)[C@@H](O)[C@H]2O)c(=O)n1	x	x	x	x	n	x	x	x
CCOC(=O)/C(C)=C1\NC(C)(C)Cc2ccccc21	n	24	x	x	n	x	n	n
